Assay results: ChEMBL document CHEMBL2157982, “Synthesis and structure-activity relationships of 8-substituted-2-aryl-5-alkylaminoquinolines: Potent, orally active corticotropin-releasing factor-1 receptor antagonists” (Bioorg Med Chem, 2012)
Converted amounts (≈) assume the structure as drawn. The source made the active and inactive calls. The calls are words filed in the database; no cut-off is given here.

Assays:
[1] = Aqueous solubility of the compound in Dulbecco's phosphate-buffered saline at pH 7.4 by high-throughput HPLC method; assay type: physicochemical
Procedure, shortened: (§1)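 A 10 mM DMSO stock of compound was diluted 1:100 into buffer in a filter plate and shaken 15 min at room temperature, then filtered. Filtrate analysed by reverse-phase HPLC-UV against an external DMSO standard. Buffers: pH 1.2 HCl/NaCl; pH 5 and 9 Britton–Robinson (acetate/phosphate/borate with KCl, NaOH-adjusted); pH 7.4 Dulbecco's PBS.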

[2] = target: T1, Corticotropin-releasing factor receptor 1 (Homo sapiens, UniProt P34998); assay: Displacement of [125I]-CRF from human CRF1 receptor expressed in HEK293 cells after 2 hrs by scintillation counting; assay type: cell-based
T1 sequence (P34998 whole entry): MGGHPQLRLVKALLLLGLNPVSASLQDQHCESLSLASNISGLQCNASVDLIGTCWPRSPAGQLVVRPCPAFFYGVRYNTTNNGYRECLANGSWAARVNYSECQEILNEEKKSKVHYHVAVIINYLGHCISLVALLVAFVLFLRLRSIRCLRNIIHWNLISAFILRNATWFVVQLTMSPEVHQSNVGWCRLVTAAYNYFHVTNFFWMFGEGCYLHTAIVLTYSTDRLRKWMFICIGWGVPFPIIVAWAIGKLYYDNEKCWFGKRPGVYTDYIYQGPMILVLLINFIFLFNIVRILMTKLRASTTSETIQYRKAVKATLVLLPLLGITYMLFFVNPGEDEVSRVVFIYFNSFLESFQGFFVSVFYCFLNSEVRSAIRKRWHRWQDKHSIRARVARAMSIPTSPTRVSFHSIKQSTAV
Procedure, shortened: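 Scintillation proximity assay using HEK293/human CRF1 membranes (5 µg/well), WGA-coated SPA beads (1 mg/well) and 0.1 nM [125I] human/rat CRF. Buffer: PBS-type salts, 10 mM MgCl2, 2 mM EGTA, 1.5% BSA, protease inhibitors, pH 7.0. Incubated over 2 h at room temperature, then centrifuged and counted. Nonspecific binding defined with 0.4 µM sauvagine. IC50 from concentration-response curve of % total specific binding.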

[3] = target: T1, Corticotropin-releasing factor receptor 1; assay: Antagonist activity at human CRF1 receptor expressed in HEK293 cells assessed as inhibition of CRF-induced intracellular cAMP production preincubated for 30 mins before CRF addition measured after 30 mins by enzyme immunoassay; assay type: functional, cell-based
[4] = Dissociation constant, pKa of the compound; assay type: physicochemical
[5] = Solubility of the compound in HCl/NaCl at pH 1.2 by high-throughput HPLC method; assay type: physicochemical; settings: HCl/NaCl solution; procedure, shortened: as §1
[6] = Solubility of the compound in Britton-Robinson buffer at pH 9 by high-throughput HPLC method; assay type: physicochemical; procedure, shortened: as §1
[7] = Solubility of the compound in Britton-Robinson buffer at pH 5 by high-throughput HPLC method; assay type: physicochemical; procedure, shortened: as §1
Mus musculus [8] = assay: Anxiolytic activity in po dosed BALB/c mouse assessed as increase in number of tunnel crossings administered 60 mins before test measured for 5 mins by light-dark test; assay type: functional, organism-based
Procedure, shortened: (§2)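 Male BALB/c mice, n = 10/group, dosed orally 1 h before test. Animals were habituated to 10 lx for at least 2 h (room at 150 lx) and placed in the dark compartment at start. Observed for 5 min, scoring time in the illuminated box and number of tunnel crossings. Mean ± S.E.M., Dunnett test versus vehicle.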

Mus musculus [9] = assay: Anxiolytic activity in BALB/c mouse assessed as increase in time spent on illuminated box at 30 mg/kg, po administered 60 mins before test measured for 5 mins by light-dark test; assay type: functional, organism-based; parameters: dose 30 mg/kg; procedure, shortened: as §2
Mus musculus [10] = assay: Anxiolytic activity in po dosed BALB/c mouse assessed as increase in time spent on illuminated box administered 60 mins before test measured for 5 mins by light-dark test; assay type: functional, organism-based; procedure, shortened: as §2
Mus musculus [11] = assay: Anxiolytic activity in po dosed BALB/c mouse assessed as increase in number of tunnel crossings at 30 mg/kg, po administered 60 mins before test measured for 5 mins by light-dark test; assay type: functional, organism-based; parameters: dose 30 mg/kg; procedure, shortened: as §2
Rattus norvegicus [12] = assay: Inhibition of CRF-induced ACTH release in Fischer 344 rat plasma at 30 mg/kg, po administered 60 mins before CRF challenge by RIA; assay type: functional, organism-based; parameters: dose 30 mg/kg
Procedure, shortened: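 Male Fischer 344 rats (152–177 g) dosed orally 1 h before subcutaneous CRF at 10 µg/kg; controls got vehicle 5% DMSO/5% Cremophor/90% saline. Trunk blood taken 30 min after CRF into EDTA and spun. Plasma ACTH measured in duplicate by immunoradiometric kit against ACTH standard curve. n = 5–6 rats; mean ± S.E.M.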

[13] = Total blood clearance in Fischer 344 rat at 3 mg/kg, iv; assay type: ADME, organism-based; parameters: dose 3 mg/kg, route intravenous; settings: whole blood
Procedure, shortened: (§3)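 Fasted F344 rats (n = 3 per dose, 189.4–205.9 g) received 3 mg/kg iv in 5% EtOH-0.02 mol/L HCl/5% glucose, or 10 mg/kg po in 5% DMSO/5% Cremophor EL/HCl/water. Blood sampled at 0.083 h (iv only), then 0.25–8 h. Brain taken 1 h after po dosing and homogenized. Samples protein-precipitated with imipramine internal standard and quantified by LC–MS/MS (ESI+). Mean ± SEM.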

[14] = Oral bioavailability in Fischer 344 rat at 10 mg/kg; assay type: ADME, organism-based; settings: in vivo; procedure, shortened: as §3
[15] = Tmax in Fischer 344 rat at 10 mg/kg, po; assay type: ADME, organism-based; parameters: dose 10 mg/kg, route oral; settings: in vivo; procedure, shortened: as §3
[16] = Cmax in Fischer 344 rat at 10 mg/kg, po; assay type: ADME, organism-based; parameters: dose 10 mg/kg, route oral; settings: in vivo; procedure, shortened: as §3
Rattus norvegicus [17] = assay: AUC (infinity) in Fischer 344 rat at 3 mg/kg, iv; assay type: ADME, organism-based, Plasma; parameters: time infinity, dose 3 mg/kg, route intravenous; settings: in vivo
Procedure, shortened: (§4)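 Fasted F344 rats (n = 3 per dose, 189.4–205.9 g). iv: 3 mg kg−1 given as 3 mg mL−1 in 5% ethanol-0.02 mol L−1 HCl/5% glucose. p.o.: 10 mg kg−1 given as 2 mg mL−1 in 5% DMSO/5% Cremophor EL/equivalent HCl/H2O. Blood sampled at 0.083 h (iv only), then 0.25, 0.5, 1, 2, 4, 6 and 8 h. Plasma extracted with MeOH/MeCN containing imipramine internal standard and measured by positive-ESI LC–MS/MS. Results given as mean ± SEM.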

[18] = Volume of distribution at steady state in Fischer 344 rat at 3 mg/kg, iv; assay type: ADME, organism-based; parameters: dose 3 mg/kg, route intravenous; settings: in vivo, read-out: Vdss; procedure, shortened: as §3
Rattus norvegicus [19] = assay: AUC (infinity) in Fischer 344 rat at 10 mg/kg, po; assay type: ADME, organism-based, Plasma; parameters: time infinity, dose 10 mg/kg, route oral; settings: in vivo; procedure, shortened: as §4
[20] = Half life in Fischer 344 rat at 3 mg/kg, iv; assay type: ADME, organism-based; parameters: dose 3 mg/kg, route intravenous; settings: in vivo; procedure, shortened: as §3
[21] = Ratio of drug level in brain to plasma in Fischer 344 rat at 10 mg/kg, po after 1 hr; assay type: ADME, organism-based; parameters: dose 10 mg/kg, route oral; settings: brain and plasma, read-out: BPR; procedure, shortened: as §3

| Compound | solubility [1] | IC50 [2] | IC50 [3] | further results |
| --- | --- | --- | --- | --- |
| CCN(CCOC)c1ccc(C)c2nc(-c3c(OC)cc(COC)cc3OC)c(C)cc12 | 7.2 µM (≈ 3.16 µg/mL) | – | – | – |
| CCN(CC)c1ccc(C)c2nc(-c3c(OC)cc(COC)cc3OC)c(F)cc12 | < 0.2 µM | – | – | – |
| CCN(CC)c1ccc(C)c2nc(-c3c(OC)cc(COC)cc3OC)ccc12 | < 0.2 µM | – | – | – |
| CCN(CC)c1ccc(OC)c2nc(-c3c(OC)cc(C)cc3OC)c(C)cc12 | 17.3 µM (≈ 6.83 µg/mL) | 99 nM | 43 nM | – |
| CCN(CC)c1ccc(C(F)(F)F)c2nc(-c3c(OC)cc(COC)cc3OC)c(C)cc12 | < 0.2 µM | 288 nM | 259 nM | – |
| CCCN(CCC)c1ccc(OC)c2nc(-c3c(OC)cc(COC)cc3OC)c(C)cc12 | < 0.2 µM | 105 nM | 99 nM | – |
| CCN(CC)c1ccc(C)c2nc(-c3c(OC)cc(COC)cc3OC)c(Cl)cc12 | < 0.2 µM | – | – | – |
| CCN(CC)c1ccc(C(F)F)c2nc(-c3c(OC)cc(COC)cc3OC)c(C)cc12 | < 0.2 µM | 414 nM | – | – |
| CCN(CC)c1ccc(OC)c2nc(-c3c(OC)cc(COC)cc3OC)ccc12 | 38.2 µM (≈ 15.7 µg/mL) | 202 nM | 332 nM | – |
| CCN(CC)c1ccc(COC)c2nc(-c3c(OC)cc(COC)cc3OC)c(C)cc12 | 2.9 µM (≈ 1.27 µg/mL) | > 1000 nM | – | – |
| CCCN(CCC)c1ccc(C)c2nc(-c3c(OC)cc(COC)cc3OC)c(C)cc12 | 2 µM (≈ 0.873 µg/mL) | – | – | – |
| CCN(CCOC)c1ccc(OC)c2nc(-c3c(OC)cc(COC)cc3OC)c(C)cc12 | 89.4 µM (≈ 40.6 µg/mL) | 392 nM | – | – |
| CCN(CC)c1ccc(OC)c2nc(-c3c(OC)cc(C#N)cc3OC)c(C)cc12 | 11 µM (≈ 4.46 µg/mL) | 132 nM | 63 nM | – |
| CCN(CC)c1ccc(C#N)c2nc(-c3c(OC)cc(COC)cc3OC)c(C)cc12 | 3.2 µM (≈ 1.34 µg/mL) | 102 nM | 36 nM | pKa [4]: < 3; solubility [5]: > 100 µM; solubility [6]: 4.2 µM (≈ 1.76 µg/mL); solubility [7]: 2.1 µM (≈ 0.881 µg/mL) |
| CCN(CC)c1ccc(OC)c2nc(-c3c(Cl)cc(COC)cc3OC)c(C)cc12 | 3.7 µM (≈ 1.59 µg/mL) | 67 nM | 22 nM | Activity (Mus musculus [8]): Dose-dependent effect; Activity (Mus musculus [9]): Active; Activity (Mus musculus [10]): Dose-dependent effect; Activity (Mus musculus [11]): Active |
| CCN(CC)c1ccc(Cl)c2nc(-c3c(OC)cc(COC)cc3OC)c(C)cc12 | < 0.2 µM | 62 nM | 28 nM | – |
| CCN(CC)c1ccc(OC)c2nc(-c3c(OC)cc(COC)cc3OC)c(F)cc12 | 4.6 µM (≈ 1.97 µg/mL) | 118 nM | 75 nM | – |
| CCN(CC)c1ccc(OC)c2nc(-c3c(OC)cc(COC)cc3OC)c(Cl)cc12 | 1.9 µM (≈ 0.845 µg/mL) | 144 nM | 57 nM | – |
| CCN(CC)c1ccc(C)c2nc(-c3c(OC)cc(COC)cc3OC)c(C)cc12 | 1.7 µM (≈ 0.695 µg/mL) | – | – | pKa [4]: 5.86; solubility [5]: > 100 µM; solubility [6]: 2 µM (≈ 0.817 µg/mL); solubility [7]: 22 µM (≈ 8.99 µg/mL) |
| CCN(CC)c1ccc(F)c2nc(-c3c(OC)cc(COC)cc3OC)c(C)cc12 | 10.5 µM (≈ 4.33 µg/mL) | 226 nM | 67 nM | – |
| COCCN(CC(C)C)c1ccc(OC)c2nc(-c3c(OC)cc(COC)cc3OC)c(C)cc12 | 8.7 µM (≈ 4.2 µg/mL) | 156 nM | 65 nM | – |
| CCN(CC)c1ccc(OC)c2nc(-c3c(OC)cc(COC)cc3OC)c(C)cc12 | 74 µM (≈ 31.4 µg/mL) | 110 nM | 91 nM | Activity (Rattus norvegicus [12]): Active; pKa [4]: 6.01; solubility [5]: > 100 µM; clearance [13]: 44 mL/min/kg; Activity (Mus musculus [8]): Dose-dependent effect; bioavailability [14]: 16.4%; Tmax [15]: 30 min; solubility [6]: 71 µM (≈ 30.1 µg/mL); Cmax [16]: 305 ng/mL; Activity (Mus musculus [10]): Dose-dependent effect; AUC (Rattus norvegicus [17]): 1.542 µg/mL/h; Vd [18]: 2.15 L/kg; solubility [7]: 98.2 µM (≈ 41.7 µg/mL); AUC (Rattus norvegicus [19]): 0.845 µg/mL/h; half-life [20]: 104 min; Kp at 1 h [21]: 0.61 |
| CCc1cc2c(N(CC)CC)ccc(OC)c2nc1-c1c(OC)cc(COC)cc1OC | 12.1 µM (≈ 5.31 µg/mL) | 108 nM | 32 nM | – |
